Data on 1 compound can be found in ChEMBL document CHEMBL4145619, “Computer-Assisted Discovery of Retinoid X Receptor Modulating Natural Products and Isofunctional Mimetics” (J Med Chem, 2018).

Activity calls are given as the source filed them. The rule behind the calls is not given here.

What all share (assay type): cell-based
The target in data set [1] is T1, Oxysterols receptor LXR-beta (Homo sapiens) (UniProt P55055).
T1 sequence (whole entry): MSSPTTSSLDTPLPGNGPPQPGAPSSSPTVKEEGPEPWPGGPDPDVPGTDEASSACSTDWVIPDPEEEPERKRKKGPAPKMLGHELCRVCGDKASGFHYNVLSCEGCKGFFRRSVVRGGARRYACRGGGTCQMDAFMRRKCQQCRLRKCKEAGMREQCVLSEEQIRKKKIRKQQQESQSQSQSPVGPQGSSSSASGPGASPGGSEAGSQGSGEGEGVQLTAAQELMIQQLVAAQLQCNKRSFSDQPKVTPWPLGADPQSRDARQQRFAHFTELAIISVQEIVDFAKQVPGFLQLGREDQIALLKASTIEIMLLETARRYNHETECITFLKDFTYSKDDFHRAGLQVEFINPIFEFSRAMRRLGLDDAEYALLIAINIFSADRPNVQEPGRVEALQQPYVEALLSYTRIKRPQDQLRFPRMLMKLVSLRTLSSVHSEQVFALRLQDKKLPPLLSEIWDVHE
Briefly: Transactivation of human Gal4-fused LXRbeta LBD expressed in HEK293T cells at 30 uM after 12 to 14 hrs by dual-glo luciferase assay. The procedure, abridged: (§1)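 Single-concentration selectivity profiling in Gal4-hybrid reporter gene assays in HEK293T cells. Each nuclear receptor construct (RAR, PPAR, LXR, FXR, CAR, VDR, PXR, RXR) was tested at 30 μM.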

Data set [2] deals with T2, Retinoic acid receptor gamma (Homo sapiens) (UniProt P13631).
T2 sequence (whole entry): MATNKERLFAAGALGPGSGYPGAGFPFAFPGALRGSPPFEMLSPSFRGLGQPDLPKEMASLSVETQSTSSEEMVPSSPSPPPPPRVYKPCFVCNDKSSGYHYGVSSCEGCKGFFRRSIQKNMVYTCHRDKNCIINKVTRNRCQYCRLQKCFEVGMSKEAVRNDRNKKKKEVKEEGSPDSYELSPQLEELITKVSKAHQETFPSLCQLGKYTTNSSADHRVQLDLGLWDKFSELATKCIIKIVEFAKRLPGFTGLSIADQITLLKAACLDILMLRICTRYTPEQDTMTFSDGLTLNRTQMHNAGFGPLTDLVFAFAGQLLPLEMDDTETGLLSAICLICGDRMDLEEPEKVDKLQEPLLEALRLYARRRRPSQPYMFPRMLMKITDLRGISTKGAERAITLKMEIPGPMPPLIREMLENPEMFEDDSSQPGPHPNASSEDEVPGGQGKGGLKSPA
Briefly: Transactivation of human Gal4-fused RARgamma LBD expressed in HEK293T cells at 30 uM after 12 to 14 hrs by dual-glo luciferase assay. The procedure, abridged:
as §1

Data set [3] addresses T3, Nuclear receptor subfamily 1 group I member 3 (Homo sapiens, UniProt Q14994).
T3 sequence (Q14994 whole entry): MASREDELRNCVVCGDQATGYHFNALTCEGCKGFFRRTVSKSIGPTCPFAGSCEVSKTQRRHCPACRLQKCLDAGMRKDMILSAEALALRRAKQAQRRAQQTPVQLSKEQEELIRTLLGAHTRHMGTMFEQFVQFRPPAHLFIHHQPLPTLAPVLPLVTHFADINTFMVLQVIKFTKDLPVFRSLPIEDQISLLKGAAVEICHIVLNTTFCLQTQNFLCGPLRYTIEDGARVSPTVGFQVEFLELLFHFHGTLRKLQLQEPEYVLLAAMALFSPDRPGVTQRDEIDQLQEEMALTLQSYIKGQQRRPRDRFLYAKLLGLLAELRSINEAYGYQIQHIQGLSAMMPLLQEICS
Briefly: Transactivation of human Gal4-fused CAR LBD expressed in HEK293T cells at 30 uM after 12 to 14 hrs by dual-glo luciferase assay. Put shortly:
as §1

Data set [4] deals with T4, Retinoic acid receptor alpha (Homo sapiens) (UniProt P10276).
T4 sequence (whole entry): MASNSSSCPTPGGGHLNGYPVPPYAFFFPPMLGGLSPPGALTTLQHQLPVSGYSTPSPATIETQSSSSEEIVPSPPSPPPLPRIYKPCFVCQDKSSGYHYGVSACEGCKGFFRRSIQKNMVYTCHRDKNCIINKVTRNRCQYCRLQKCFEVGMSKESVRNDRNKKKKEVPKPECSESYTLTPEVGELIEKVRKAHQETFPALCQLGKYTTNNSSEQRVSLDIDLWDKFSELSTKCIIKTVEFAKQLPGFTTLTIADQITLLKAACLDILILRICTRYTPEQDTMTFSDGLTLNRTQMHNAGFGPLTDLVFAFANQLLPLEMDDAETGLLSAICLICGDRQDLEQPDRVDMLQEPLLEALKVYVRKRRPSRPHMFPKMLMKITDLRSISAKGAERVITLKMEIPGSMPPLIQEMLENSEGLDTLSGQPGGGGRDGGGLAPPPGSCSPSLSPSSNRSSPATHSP
As to the kind of experiment: Transactivation of human Gal4-fused RARalpha LBD expressed in HEK293T cells at 30 uM after 12 to 14 hrs by dual-glo luciferase assay. The procedure, abridged: as §1

The target in data set [5] is T5, Retinoid X receptor (Homo sapiens) (UniProt P28702+P48443+P19793). Briefly: Transactivation of RXR in human HepG2 cells assessed as induction of apoE mRNA expression at 30 uM after 8 hrs by qRT-PCR analysis. Put shortly:
(§2)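 HepG2 cells were treated and ABCA1 or ApoE mRNA levels measured. Results are given as mean fold induction versus 0.1% DMSO vehicle ± SEM, n = 3. Significance was set at p < 0.05, 0.01 or 0.001.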
For orientation: In qPCR the cycle at which signal appears reflects the starting amount.

Data set [6] addresses T6, Nuclear receptor subfamily 1 group I member 2 (Homo sapiens, UniProt O75469).
T6 sequence (O75469 whole entry): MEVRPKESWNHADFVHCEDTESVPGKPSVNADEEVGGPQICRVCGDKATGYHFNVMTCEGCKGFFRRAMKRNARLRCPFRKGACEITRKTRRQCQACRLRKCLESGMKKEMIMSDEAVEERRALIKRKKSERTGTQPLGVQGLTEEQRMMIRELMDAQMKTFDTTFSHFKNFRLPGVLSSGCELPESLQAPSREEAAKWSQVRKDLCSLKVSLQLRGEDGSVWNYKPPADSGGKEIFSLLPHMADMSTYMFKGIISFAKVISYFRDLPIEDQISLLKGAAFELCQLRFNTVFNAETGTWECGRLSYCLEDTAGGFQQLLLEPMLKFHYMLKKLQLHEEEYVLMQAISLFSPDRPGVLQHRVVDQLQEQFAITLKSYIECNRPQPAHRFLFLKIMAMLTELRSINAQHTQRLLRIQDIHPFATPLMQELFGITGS
As to the kind of experiment: Transactivation of human Gal4-fused PXR LBD expressed in HEK293T cells at 30 uM after 12 to 14 hrs by dual-glo luciferase assay. The procedure, abridged:
as §1

Data set [7] concerns the target T5, Retinoid X receptor (Homo sapiens). As to the kind of experiment: Transactivation of RXR in human HepG2 cells assessed as induction of ABCA1 mRNA expression at 30 uM after 8 hrs by qRT-PCR analysis. Put shortly: as §2
In the next data set the test system is HepG2. As to the kind of experiment: Cytotoxicity against human HepG2 cells assessed as reduction in cell viability up to 100 uM after 48 hrs by WST1 assay. The conditions noted are these: hepg2, 48 h. (Tetrazolium assays rely on reduction of a dye to a coloured formazan, in cell work by metabolically active cells.)

T5 sequence (P19793 whole entry, looked up): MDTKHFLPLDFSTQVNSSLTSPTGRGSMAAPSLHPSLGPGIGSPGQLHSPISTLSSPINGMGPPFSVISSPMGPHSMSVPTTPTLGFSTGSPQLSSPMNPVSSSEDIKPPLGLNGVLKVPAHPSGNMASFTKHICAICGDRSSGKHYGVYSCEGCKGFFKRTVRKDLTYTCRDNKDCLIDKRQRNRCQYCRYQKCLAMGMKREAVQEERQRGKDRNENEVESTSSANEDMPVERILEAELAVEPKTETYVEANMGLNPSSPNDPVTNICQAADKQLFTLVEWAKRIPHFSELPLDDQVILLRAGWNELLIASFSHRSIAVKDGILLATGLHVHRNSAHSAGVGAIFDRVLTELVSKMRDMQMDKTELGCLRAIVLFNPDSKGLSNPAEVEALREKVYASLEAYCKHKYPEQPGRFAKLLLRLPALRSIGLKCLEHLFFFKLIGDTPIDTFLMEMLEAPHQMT
T5 sequence (P28702 whole entry, looked up): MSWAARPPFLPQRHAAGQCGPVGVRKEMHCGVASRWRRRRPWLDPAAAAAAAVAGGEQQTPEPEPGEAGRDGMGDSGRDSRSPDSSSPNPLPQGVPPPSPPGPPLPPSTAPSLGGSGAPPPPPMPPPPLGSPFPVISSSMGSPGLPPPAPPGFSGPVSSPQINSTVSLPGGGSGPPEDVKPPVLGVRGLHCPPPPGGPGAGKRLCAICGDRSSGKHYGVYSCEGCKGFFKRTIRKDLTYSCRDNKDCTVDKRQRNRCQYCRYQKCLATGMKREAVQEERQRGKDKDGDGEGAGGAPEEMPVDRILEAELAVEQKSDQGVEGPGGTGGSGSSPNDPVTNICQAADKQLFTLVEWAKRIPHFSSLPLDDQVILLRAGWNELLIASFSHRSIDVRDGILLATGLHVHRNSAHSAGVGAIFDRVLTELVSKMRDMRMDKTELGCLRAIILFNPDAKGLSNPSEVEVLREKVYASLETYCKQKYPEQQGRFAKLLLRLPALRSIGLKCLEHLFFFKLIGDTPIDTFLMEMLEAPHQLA
T5 sequence (P48443 whole entry, looked up): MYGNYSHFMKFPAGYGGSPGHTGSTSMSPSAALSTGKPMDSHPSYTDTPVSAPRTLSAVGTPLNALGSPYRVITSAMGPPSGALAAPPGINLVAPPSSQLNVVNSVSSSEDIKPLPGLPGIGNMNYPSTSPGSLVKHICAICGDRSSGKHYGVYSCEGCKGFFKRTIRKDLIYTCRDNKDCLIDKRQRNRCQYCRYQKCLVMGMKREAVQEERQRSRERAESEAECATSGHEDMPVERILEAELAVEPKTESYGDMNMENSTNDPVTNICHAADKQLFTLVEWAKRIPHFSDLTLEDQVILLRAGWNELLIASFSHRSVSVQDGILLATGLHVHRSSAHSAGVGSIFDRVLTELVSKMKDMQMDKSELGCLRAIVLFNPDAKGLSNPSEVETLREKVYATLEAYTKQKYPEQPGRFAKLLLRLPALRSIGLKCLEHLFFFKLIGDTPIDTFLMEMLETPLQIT

On to `CC1=C2[C@H](/C=C(\C)C(=O)O)CC[C@@H](C)[C@H]2CC1` [VALERENIC ACID], for which the result in data set [1], in data set [2] and in data set [4] was inactive. Further, the figures for the Activity result (in data set [3]; in data set [6]; with HepG2) were “Not Active”, “Not Active” and “Non-Toxic”, respectively. Further, the result in data set [5] and in data set [7] was Active.
